Hits are enriched below; roughly 4.7% of the tested compounds scored in any of these assays.
IMP-1 inh = IMP-1 metallo-beta-lactamase inhibitors, primary screen, biochemical, epi-absorbance readout, Pseudomonas aeruginosa enzyme; purified IMP-1, nitrocefin hydrolysis, epi-absorbance fluorescence; AID 1556, 2009; actives 0.45% (n = 290,000); inhibition, % at 5.6 µM;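 active means inhibition above the mean plus 3 SD of all compounds in the same screening run, cut at about 4.5% in these data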
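System – purified recombinant IMP-1 beta-lactamase · Input – IMP-1 dispensed at 0.2 nM · Timing – 15 min preincubation plus 25 min reaction at 25 °C · Signal – Epi-absorbance fluorescence, 480 nm excitation, 530 nm emission · Measure – percent IMP-1 inhibition derived from blank-referenced optical density · Controls – Enzyme-plus-DMSO low control, enzyme-free DMSO high control · Replication – singlicate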
VIM-2 inhibitor = VIM-2 metallo-beta-lactamase inhibitors, primary screen, biochemical, epi-absorbance readout, Pseudomonas aeruginosa enzyme; inhibition, % at 5.6 µM; actives 0.89% (n = 290,000); purified VIM-2, nitrocefin hydrolysis, epi-absorbance fluorescence;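 active means inhibition above the mean of all tested compounds plus 3 SD, cutoff set per screening run, cut at about 7.5% in these data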;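 further: red hydrolysis product quenches plate fluorescence so inhibitors raise well fluorescence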
Mdm2 MdmX PPI = inhibitors of human Mdm2-MdmX association, primary screen, cell-based, luminescence, split luciferase, SaOS-2, uHTS | Protein Mdm4 (Homo sapiens) + E3 ubiquitin-protein ligase Mdm2 (Homo sapiens), … | SaOS-2 split-luciferase Mdm2/MdmX complementation | inhibition, % at 8 µM | actives 3% (n = 330,000) | AID 485346, 2010;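 active means inhibition of at least 50% at 8 µM in the primary screen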
Target sequence (O15151 whole entry, looked up): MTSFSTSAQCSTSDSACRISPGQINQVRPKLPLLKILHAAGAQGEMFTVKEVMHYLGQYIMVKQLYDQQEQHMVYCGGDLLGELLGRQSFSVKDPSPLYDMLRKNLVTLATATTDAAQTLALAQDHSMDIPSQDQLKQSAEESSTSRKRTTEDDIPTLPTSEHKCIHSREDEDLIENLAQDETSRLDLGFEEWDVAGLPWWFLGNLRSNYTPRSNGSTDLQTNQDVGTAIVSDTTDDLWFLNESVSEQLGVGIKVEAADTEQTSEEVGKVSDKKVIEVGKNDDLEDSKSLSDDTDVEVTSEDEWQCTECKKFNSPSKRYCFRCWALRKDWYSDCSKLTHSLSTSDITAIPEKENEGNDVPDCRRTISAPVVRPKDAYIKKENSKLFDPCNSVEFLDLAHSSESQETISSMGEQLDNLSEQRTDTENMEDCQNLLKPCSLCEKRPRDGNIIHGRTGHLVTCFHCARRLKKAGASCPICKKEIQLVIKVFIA
Target sequence (Q00987 whole entry, looked up): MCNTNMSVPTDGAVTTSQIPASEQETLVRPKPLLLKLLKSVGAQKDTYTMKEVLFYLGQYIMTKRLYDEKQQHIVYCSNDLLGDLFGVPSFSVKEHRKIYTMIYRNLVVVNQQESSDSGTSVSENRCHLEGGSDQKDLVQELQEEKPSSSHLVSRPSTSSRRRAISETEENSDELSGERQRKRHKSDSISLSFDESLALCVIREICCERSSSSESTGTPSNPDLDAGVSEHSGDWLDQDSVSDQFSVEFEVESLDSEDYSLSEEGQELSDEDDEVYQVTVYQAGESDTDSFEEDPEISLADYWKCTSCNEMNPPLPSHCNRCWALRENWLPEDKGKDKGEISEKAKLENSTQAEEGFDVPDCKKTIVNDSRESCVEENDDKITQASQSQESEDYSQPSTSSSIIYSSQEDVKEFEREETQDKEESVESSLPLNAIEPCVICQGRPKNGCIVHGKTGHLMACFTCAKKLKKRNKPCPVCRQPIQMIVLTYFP
Jurkat NFkB inh = inhibitors of induced NF-kB luciferase reporter, primary screen, TCR NF-kB activation inhibitor project, cell-based, luminescence, uHTS. Jurkat, PMA/ionomycin-induced NF-kB luciferase reporter. inhibition, % at 4 µM. actives 0.53% (n = 330,000). AID 435003, 2010; in the data active means inhibition above about 50%
697 NFkB inh = inhibitors of PMA/ionomycin-induced NF-kB reporter, 697 cells, primary screen, B-cell NF-kB inhibitor project, cell-based, luminescence, uHTS; 697 B-cell NF-kB luciferase reporter, 16 h; inhibition, % at 4 µM; actives 0.33% (n = 330,000); in the data active means inhibition above about 35%
aSyn 5UTR inh = MLPCN primary screen, SNCA 5' untranslated region. actives 0.82% (n = 300,000). inhibition, % (tested at 7.5 µM). alpha-synuclein 5'UTR reporter, inhibitor activity; in the data active means inhibition above about 60%;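 further: H4 neuroglioblastoma cells stably carrying SNCA 5'UTR luciferase fusion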
A number is an active result; n = inactive; x = not tested or not shown.

SMILES	IMP-1 inh	VIM-2 inhibitor	Mdm2 MdmX PPI	Jurkat NFkB inh	697 NFkB inh	aSyn 5UTR inh
O=[N+]([O-])c1cccc(-c2ccc(/C=N/Nc3nc(N4CCCCC4)nc(N4CCCCC4)n3)o2)c1	n	n	n	n	n	73
COc1ccc(C=Nc2cccc3c(=O)[nH][nH]c(=O)c23)c2ccccc12	27	n	n	n	n	n
O=c1[nH]c(C(Cl)Cl)nc2sc3c(c12)CCN(Cc1ccccc1)C3	11	n	x	x	x	n
O=C1C(Cl)=C(Nc2ccccc2O)C(=O)N1c1ccccc1	n	9.3	n	n	n	n
COC(=O)CSc1nnc2cc(C)c3ccccc3n12	n	10	n	n	n	n
CCCCN1/C(=C/c2cccc[n+]2C)Sc2cc(NC(C)=O)ccc21	n	n	n	n	n	n
O=C(c1cc(C2CC2)nn1-c1ccccc1)N1CCN(Cc2c(F)cccc2Cl)CC1	x	x	n	n	n	x
COc1cc2c(=O)n(Cc3ccco3)c(=O)n(CC(=O)c3ccc(Br)cc3)c2cc1OC	n	n	n	n	n	n
CCOc1cc(CNc2ncc(-c3ccc(OC)cc3)n2C)ccc1O	4.8	n	n	n	n	n
CN(C)CCNc1ncnc2c1sc1nc(N3CCCC3)c3c(c12)CC(C)(C)OC3	n	n	n	n	n	n
COc1ccc([C@H]2C(C#N)=C([S-])N[C@](C)(O)[C@@H]2[n+]2ccccc2)cc1	n	n	x	x	x	n
CC(NC(=O)CCCc1nnc2n(C)c(=O)c3sccc3n12)c1ccccc1 (stereo unspecified)	n	n	n	n	n	n
COCCCNCCCCOc1ccc(Br)cc1Cl	n	n	n	n	n	n
Fc1ccc(C2C3=C(Nc4ncnn42)c2ccccc2OC3c2ccncc2)cc1 (stereo unspecified)	n	n	n	n	n	n
O=C1C=C(N2CCCCC2)c2ccccc2C1=O	x	x	n	n	n	122
CCCn1nc(C(=O)OCC(=O)c2c(N)n(C)c(=O)n(C)c2=O)c2ccccc2c1=O	n	11.4	n	n	n	n
Cc1cc2ncn(S(=O)(=O)N3CCOCC3)c2cc1C	4.5	n	n	n	n	n
O=C(CN1C(=O)S/C(=C\c2ccc(-c3cc(C(=O)O)ccc3Cl)o2)C1=O)Nc1ccc2c(c1)OCO2	16.8	n	n	n	n	x
Fc1ccc(CSc2ccc3nnc(-c4ccccn4)n3n2)cc1	n	9.3	n	n	n	n
N#Cc1ccc(C(=O)Nc2cccc3ncccc23)c(F)c1	n	n	n	n	n	n
Cc1ccc(S(=O)(=O)NCC(=O)OCC(=O)Nc2cccc(S(=O)(=O)N3CCOCC3)c2)cc1	x	x	n	n	n	x
Clc1ccc(C2Nc3cccc4cccc(c34)N2)cc1Cl	6.1	n	n	n	n	n
CCCCN(C(=O)c1cc2c(s1)CCCCC2)c1c(N)n(CC(C)C)c(=O)[nH]c1=O	x	x	n	n	n	x
COc1ccc(NC(=O)C(=O)NNC(=O)COc2ccc(OC)cc2)cc1	n	n	n	n	n	n
Cc1nnc2c(NC(C)C)nc3ccccc3n12	n	9.0	n	n	n	n
SMILES	IMP-1 inh	VIM-2 inhibitor	Mdm2 MdmX PPI	Jurkat NFkB inh	697 NFkB inh	aSyn 5UTR inh
O=C(NC1CC1)c1ccc(-c2nc3ccccc3s2)s1	n	n	n	n	n	96
COc1cc(/C=C(\C#N)c2nc3ccccc3[nH]2)cc(Br)c1OCc1ccccc1	n	n	n	n	n	n
CCCn1c(=N)c(S(=O)(=O)c2ccc(F)cc2)cc2c(=O)n3ccccc3nc21	n	8.9	n	n	n	n
O=C1N/C(=C\c2ccccc2)c2ccccc21	n	n	n	n	n	n
Cc1ccc(C2Cc3cc(O)c(O)cc3CN2)cc1 (stereo unspecified)	x	x	n	n	n	89
CCC1(C)CC(C(N)=S)CCO1 (stereo unspecified)	5.3	n	n	n	n	n
C/C(=N\O)c1ccc2[nH]ccc2c1	n	n	n	n	n	n
COc1ccc2c(c1)OC[C@H]1[C@H]2N2C(=O)CN(Cc3ccc(C)cc3)C(=O)[C@@]2(C)[C@H]1c1ccccc1	x	x	n	n	n	x
